# In ChEMBL document CHEMBL1177685, “Novel structure-activity relationships and selectivity profiling of cage dimeric 1,4-dihydropyridines as multidrug resistance (MDR) modulators” (Bioorg Med Chem, 2010):
# Key:
# Assay type in all cases: cell-based
# [1] = molecular target: Multidrug resistance-associated protein 1 (Homo sapiens, UniProt P33527); assay: Inhibition of MRP1 expressed in human A2780 cells at 10 uM relative to control; conditions: a2780, 10 µM
# [2] = molecular target: ATP-binding cassette sub-family C member 2 (Homo sapiens, UniProt Q92887); assay: Inhibition of MRP2 expressed in human A2780 cells at 10 uM relative to control; conditions: a2780, 10 µM
# Chain of ATP-binding cassette sub-family C member 2 (Q92887 whole entry): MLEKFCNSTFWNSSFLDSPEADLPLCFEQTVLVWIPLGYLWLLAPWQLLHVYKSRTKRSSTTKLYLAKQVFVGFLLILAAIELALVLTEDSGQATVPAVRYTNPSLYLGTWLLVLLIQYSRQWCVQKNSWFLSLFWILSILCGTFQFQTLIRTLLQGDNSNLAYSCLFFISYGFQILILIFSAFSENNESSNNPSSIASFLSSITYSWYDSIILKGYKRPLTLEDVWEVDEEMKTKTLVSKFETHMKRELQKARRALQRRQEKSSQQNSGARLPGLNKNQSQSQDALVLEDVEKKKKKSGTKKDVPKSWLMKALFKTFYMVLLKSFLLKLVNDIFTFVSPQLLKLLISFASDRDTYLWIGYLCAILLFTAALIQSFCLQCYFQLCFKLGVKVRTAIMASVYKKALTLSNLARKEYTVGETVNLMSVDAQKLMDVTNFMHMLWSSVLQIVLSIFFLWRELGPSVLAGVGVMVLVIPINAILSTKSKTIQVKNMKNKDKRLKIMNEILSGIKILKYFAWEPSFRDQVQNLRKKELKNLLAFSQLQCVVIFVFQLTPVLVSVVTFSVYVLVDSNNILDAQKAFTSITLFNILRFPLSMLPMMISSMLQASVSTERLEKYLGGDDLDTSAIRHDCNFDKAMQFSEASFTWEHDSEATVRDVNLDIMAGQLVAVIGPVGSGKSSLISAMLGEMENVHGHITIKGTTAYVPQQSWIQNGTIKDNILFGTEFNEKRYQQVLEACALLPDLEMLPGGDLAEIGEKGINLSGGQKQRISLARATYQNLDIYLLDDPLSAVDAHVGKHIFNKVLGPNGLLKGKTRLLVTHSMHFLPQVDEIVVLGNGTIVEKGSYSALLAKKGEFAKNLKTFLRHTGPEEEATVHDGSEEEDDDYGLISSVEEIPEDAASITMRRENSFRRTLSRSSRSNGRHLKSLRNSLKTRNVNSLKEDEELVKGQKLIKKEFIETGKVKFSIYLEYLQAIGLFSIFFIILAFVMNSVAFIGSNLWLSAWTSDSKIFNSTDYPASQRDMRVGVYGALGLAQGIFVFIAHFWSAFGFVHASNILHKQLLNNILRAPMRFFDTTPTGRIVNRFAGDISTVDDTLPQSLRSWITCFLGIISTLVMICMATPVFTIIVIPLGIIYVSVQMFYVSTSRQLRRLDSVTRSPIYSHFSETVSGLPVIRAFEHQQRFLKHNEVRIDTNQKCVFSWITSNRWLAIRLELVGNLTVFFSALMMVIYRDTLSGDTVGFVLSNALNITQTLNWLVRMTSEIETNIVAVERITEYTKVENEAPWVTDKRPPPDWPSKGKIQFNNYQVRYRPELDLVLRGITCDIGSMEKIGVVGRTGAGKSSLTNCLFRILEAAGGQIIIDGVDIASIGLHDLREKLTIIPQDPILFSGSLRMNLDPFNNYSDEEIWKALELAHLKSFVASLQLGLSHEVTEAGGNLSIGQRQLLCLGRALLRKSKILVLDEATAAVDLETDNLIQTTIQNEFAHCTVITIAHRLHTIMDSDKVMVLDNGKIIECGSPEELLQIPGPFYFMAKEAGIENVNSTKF
# Summary of the method: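 Cisplatin-induced A2780RCIS ovarian cells (maintained with cisplatin 10 ng/mL) and parental A2780P were seeded for 24 h, given fresh medium with inhibitor for 20 min at 37 °C, then carboxyfluorescein diacetate (2 µM final) for 40 min at 37 °C. After ice-cold PBS washes, 10,000 events were read by flow cytometry (488 nm excitation, 530 nm filter). MRP2 value = A2780RCIS uptake minus the MRP1-specific uptake in A2780P.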
# [3] = molecular target: T1, Broad substrate specificity ATP-binding cassette transporter ABCG2 (Homo sapiens, UniProt Q9UNQ0); assay: Inhibition of BCRP expressed in human EPG-257RNOV cells at 0.1 uM relative to control
# T1 sequence (Q9UNQ0 whole entry): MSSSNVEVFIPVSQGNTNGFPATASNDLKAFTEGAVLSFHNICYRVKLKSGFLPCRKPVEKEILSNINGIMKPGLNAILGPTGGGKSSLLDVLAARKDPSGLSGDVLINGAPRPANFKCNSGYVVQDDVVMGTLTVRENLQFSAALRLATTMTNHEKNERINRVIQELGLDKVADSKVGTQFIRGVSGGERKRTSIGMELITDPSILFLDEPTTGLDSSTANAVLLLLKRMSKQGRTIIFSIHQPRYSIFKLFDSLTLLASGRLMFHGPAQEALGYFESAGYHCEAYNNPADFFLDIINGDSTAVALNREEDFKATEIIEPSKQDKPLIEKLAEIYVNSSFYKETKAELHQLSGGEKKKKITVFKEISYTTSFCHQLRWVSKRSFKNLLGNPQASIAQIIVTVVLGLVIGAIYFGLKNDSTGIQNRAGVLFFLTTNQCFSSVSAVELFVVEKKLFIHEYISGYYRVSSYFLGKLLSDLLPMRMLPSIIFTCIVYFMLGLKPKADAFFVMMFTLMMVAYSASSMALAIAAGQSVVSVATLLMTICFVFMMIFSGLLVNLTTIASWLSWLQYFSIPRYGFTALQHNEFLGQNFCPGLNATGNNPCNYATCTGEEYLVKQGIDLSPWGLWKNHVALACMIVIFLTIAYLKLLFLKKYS
# Summary of the method: (§1)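 BCRP-overexpressing EPG85-257RNOV gastric carcinoma cells (kept in medium with mitoxantrone 0.2 µg/mL), 0.5×10^6 cells/mL, exposed to inhibitor 20 min at 37 °C. Mitoxantrone (20 µM final) then added for 60 min at 37 °C. Cells trypsinized, washed in ice-cold PBS, 10,000 events read by flow cytometry (488 nm excitation, 670 nm filter). R = treated/untreated fluorescence quotient, divided by the same quotient in parental EPG85-257P.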
# L5178Y [4] = assay: Inhibition of Pgp expressed in mouse L5178Y cells at 10 uM relative to control
# Summary of the method: (§2)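 L5178Y mouse T lymphoma cells transduced with human mdr1 retrovirus (colchicine-selected) and parental L5178Y, 2×10^6/mL in serum-free McCoy's 5A, preincubated with inhibitor 10 min at rt. Rhodamine 123 (5.2 µM final) added for 20 min at 37 °C. Cells washed twice, resuspended in PBS, 1×10^4 cells read by flow cytometry. R = treated/untreated fluorescence ratio, divided by the parental-line ratio.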
# L5178Y [5] = assay: Inhibition of Pgp expressed in mouse L5178Y cells at 1 uM relative to control; summary of the method: as §2
# [6] = molecular target: T1, Broad substrate specificity ATP-binding cassette transporter ABCG2; assay: Inhibition of BCRP expressed in human EPG-257RNOV cells at 1 uM relative to control; summary of the method: as §1
# Chain of Multidrug resistance-associated protein 1 (P33527 whole entry): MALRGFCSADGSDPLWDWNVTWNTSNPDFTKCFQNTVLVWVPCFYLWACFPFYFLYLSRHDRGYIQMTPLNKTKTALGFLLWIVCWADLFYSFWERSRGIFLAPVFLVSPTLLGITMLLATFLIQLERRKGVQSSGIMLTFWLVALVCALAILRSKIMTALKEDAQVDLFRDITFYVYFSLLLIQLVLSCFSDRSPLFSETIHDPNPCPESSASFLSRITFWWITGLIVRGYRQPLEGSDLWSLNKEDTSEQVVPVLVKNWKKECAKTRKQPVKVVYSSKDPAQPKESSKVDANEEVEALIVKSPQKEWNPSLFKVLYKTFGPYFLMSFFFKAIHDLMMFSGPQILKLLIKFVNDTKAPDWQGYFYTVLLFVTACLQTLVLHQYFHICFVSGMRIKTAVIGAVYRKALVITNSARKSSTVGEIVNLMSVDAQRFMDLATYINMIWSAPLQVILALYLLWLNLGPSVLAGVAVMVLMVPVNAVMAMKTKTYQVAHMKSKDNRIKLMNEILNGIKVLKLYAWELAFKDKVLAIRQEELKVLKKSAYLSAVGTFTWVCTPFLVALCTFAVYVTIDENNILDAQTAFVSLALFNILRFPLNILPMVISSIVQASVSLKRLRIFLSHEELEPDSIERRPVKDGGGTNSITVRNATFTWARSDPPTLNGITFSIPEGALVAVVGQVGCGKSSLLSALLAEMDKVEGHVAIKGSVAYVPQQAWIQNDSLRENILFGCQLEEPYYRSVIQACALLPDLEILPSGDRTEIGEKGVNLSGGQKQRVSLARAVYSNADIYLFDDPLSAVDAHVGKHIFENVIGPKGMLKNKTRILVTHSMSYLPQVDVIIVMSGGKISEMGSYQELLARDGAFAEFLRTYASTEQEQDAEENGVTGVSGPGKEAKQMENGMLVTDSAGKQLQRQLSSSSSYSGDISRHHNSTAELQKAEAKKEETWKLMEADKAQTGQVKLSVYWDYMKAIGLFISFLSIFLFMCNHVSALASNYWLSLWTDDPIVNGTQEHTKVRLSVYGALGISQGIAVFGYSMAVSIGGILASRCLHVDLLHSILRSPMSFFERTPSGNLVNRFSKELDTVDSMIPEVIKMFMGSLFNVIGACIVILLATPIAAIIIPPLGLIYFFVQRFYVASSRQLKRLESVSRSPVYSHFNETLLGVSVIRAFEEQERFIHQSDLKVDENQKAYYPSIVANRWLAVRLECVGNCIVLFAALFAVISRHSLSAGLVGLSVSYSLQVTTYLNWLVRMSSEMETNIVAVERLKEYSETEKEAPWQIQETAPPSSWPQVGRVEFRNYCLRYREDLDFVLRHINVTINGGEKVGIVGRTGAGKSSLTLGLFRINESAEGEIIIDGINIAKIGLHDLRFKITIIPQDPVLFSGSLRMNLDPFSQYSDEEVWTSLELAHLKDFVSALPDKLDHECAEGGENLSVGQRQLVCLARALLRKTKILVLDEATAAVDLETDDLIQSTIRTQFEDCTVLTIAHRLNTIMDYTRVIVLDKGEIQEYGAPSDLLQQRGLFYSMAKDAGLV
SMILES,Ratio [1],Ratio [2],Ratio [3],Ratio [6],Ratio (L5178Y [4]),Ratio (L5178Y [5])
COc1ccc2c(c1)c(CC(=O)O)c(C)n2C(=O)c1ccc(Cl)cc1 [INDOMETHACIN],4.1,0.75,–,–,–,–
OC[C@]12C3N(Cc4ccccc4)C4[C@@]5(CO)C(N(Cc6ccccc6)C1[C@]3(CO)[C@@H]5c1cccc(OCc3ccccc3)c1)[C@]4(CO)[C@@H]2c1cccc(OCc2ccccc2)c1,1.9,0.97,1.3,2.8,125,65
COc1ccc(CN2C3[C@]4(CO)C5N(Cc6ccc(OC)cc6)C6[C@@](CO)(C2[C@]6(CO)[C@H]4c2ccccc2)[C@H](c2ccccc2)[C@@]35CO)cc1,3.4,1.1,1.2,3.2,13,3.5
OC[C@]12C3N(Cc4ccccc4)C4[C@@]5(CO)C(N(Cc6ccccc6)C1[C@]3(CO)[C@@H]5c1ccncc1)[C@]4(CO)[C@@H]2c1ccncc1,2.2,0.74,–,1.2,7.7,2.4
OC[C@]12C3N(Cc4ccccc4)C4[C@@]5(CO)C(N(Cc6ccccc6)C1[C@]3(CO)[C@@H]5c1ccc(O)cc1)[C@]4(CO)[C@@H]2c1ccc(O)cc1,1.8,0.63,–,1.5,1.5,1.3
OC[C@]12C3N(Cc4cccc(OCc5ccccc5)c4)C4[C@@]5(CO)C(N(Cc6cccc(OCc7ccccc7)c6)C1[C@]3(CO)[C@@H]5c1ccccc1)[C@]4(CO)[C@@H]2c1ccccc1,2.8,0.97,1.5,4.2,205,117
OC[C@]12C3N(Cc4ccc(OCc5ccccc5)cc4)C4[C@@]5(CO)C(N(Cc6ccc(OCc7ccccc7)cc6)C1[C@]3(CO)[C@@H]5c1ccccc1)[C@]4(CO)[C@@H]2c1ccccc1,2.5,0.75,–,1.2,28,2.3
COc1ccc2c3c([nH]c2c1)[C@H](C=C(C)C)N1C(=O)[C@@H]2CCCN2C(=O)[C@@H]1C3 [FUMITREMORGIN],–,–,1.9,6,–,–

# More lines, main results first:
Ratio [1],Ratio [2],Ratio [3],Ratio [6],SMILES,Ratio (L5178Y [4]),Ratio (L5178Y [5])
1.3,1.05,–,1.1,OC[C@]12C3N(Cc4ccccc4)C4[C@@]5(CO)C(N(Cc6ccccc6)C1[C@]3(CO)[C@@H]5c1cccc(O)c1)[C@]4(CO)[C@@H]2c1cccc(O)c1,3,1.2
1.1,0.9,–,–,OC[C@]12C3N(Cc4cccnc4)C4[C@@]5(CO)C(N(Cc6cccnc6)C1[C@]3(CO)[C@@H]5c1ccccc1)[C@]4(CO)[C@@H]2c1ccccc1,1.1,1.2
1,1.56,1.4,3.5,OC[C@]12C3N(Cc4ccccc4)C4[C@@]5(CO)C(N(Cc6ccccc6)C1[C@]3(CO)[C@@H]5c1ccc(OCc3ccccc3)cc1)[C@]4(CO)[C@@H]2c1ccc(OCc2ccccc2)cc1,47,3.3
2.3,1.02,1.1,1.9,OC[C@]12C3N(Cc4ccccc4)C4[C@@]5(CO)C(N(Cc6ccccc6)C1[C@]3(CO)[C@@H]5c1ccccc1)[C@]4(CO)[C@@H]2c1ccccc1,29,4.1
1.6,0.82,–,1.1,OC[C@]12C3N(Cc4ccc(O)cc4)C4[C@@]5(CO)C(N(Cc6ccc(O)cc6)C1[C@]3(CO)[C@@H]5c1ccccc1)[C@]4(CO)[C@@H]2c1ccccc1,3.3,1.5
1.2,0.8,–,1.3,OC[C@]12C3N(Cc4ccncc4)C4[C@@]5(CO)C(N(Cc6ccncc6)C1[C@]3(CO)[C@@H]5c1ccccc1)[C@]4(CO)[C@@H]2c1ccccc1,1.1,1.5
4.8,1.25,1.5,6.1,COc1ccc(CN2C3[C@]4(CO)C5N(Cc6ccc(OC)cc6)C6[C@@](CO)(C2[C@]6(CO)[C@H]4c2ccc(OC)cc2)[C@H](c2ccc(OC)cc2)[C@@]35CO)cc1,46,3.1
